Measured values: ChEMBL document CHEMBL1122797, “Benzisoxazolones: antimicrobial and antileukemic activity” (1984)
In brackets after ≈: the same amount, converted by molar mass. Several values for one entry are separate records, joined by “and”; a condition that tells them apart may be missing. Identical values can stand only once. Activity calls are given as the source filed them. The calls are words filed in the database; no cut-off is given here.

Experiments:
Pseudomonas aeruginosa [1] = test: Evaluation of in vitro antimicrobial activity with an agar diffusion assay against Pseudomonas aeruginosa; assay type: functional
Outline: (§1)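 Agar diffusion assay. A standard antibiotic was run to validate the assays, with data reproducible to ± 3 mm between assays.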

Klebsiella pneumoniae [2] = test: Evaluation of in vitro antimicrobial activity with an agar diffusion assay against Klebsiella pneumoniae; assay type: functional; outline: as §1
L1210 [3] = test: In vitro antileukemic (cytotoxic) activity against L1210 cells in suspension.; assay type: functional, Mus musculus; conditions: for IC50: Mus musculus, L1210, read-out: ID50 (the source's name)
Proteus vulgaris [4] = test: Evaluation of in vitro antimicrobial activity with an agar diffusion assay against Proteus vulgaris; assay type: functional; outline: as §1
Providencia stuartii = test: In vitro evaluation of antimicrobial activity with microplate broth dilution assay against Providencia stuartii UC6570; assay type: functional
Outline: (§2)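 Serial twofold dilutions prepared in modified brain heart infusion broth in microplate wells. Each well inoculated with standardized cell suspension to ~10^6 viable cells per mL of drug-supplemented medium. Plates incubated 37 °C for 20 h. MIC read as lowest concentration inhibiting visible growth.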

Bacillus subtilis = test: Evaluation of in vitro antimicrobial activity with an agar diffusion assay against Bacillus subtilis; assay type: functional; outline: as §1
Klebsiella pneumoniae [5] = test: In vitro evaluation of antimicrobial activity with microplate broth dilution assay against Klebsiella pneumoniae UC58; assay type: functional; outline: as §2
[6] = In vitro evaluation of antimicrobial activity with microplate broth dilution assay against Salmonella schottmuelleri UC126; assay type: functional; outline: as §2
Salmonella typhi = test: In vitro evaluation of antimicrobial activity with microplate broth dilution assay against Salmonella typhi UC215; assay type: functional, Salmonella enterica subsp. enterica serovar Typhi; conditions: Salmonella enterica
Outline: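 Twofold serial dilutions in modified brain heart infusion broth in microplate wells, each inoculated with standardized cell suspension to about 10^6 viable cells/mL final. Incubated 37 °C for 20 h. MIC read as the lowest concentration inhibiting visible growth.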

Micrococcus luteus = test: Evaluation of in vitro antimicrobial activity with an agar diffusion assay against Micrococcus luteus; assay type: functional; outline: as §1
L1210 [7] = test: In vitro evaluation of the antileukemic (cytotoxic) activity against L1210 cells in suspension; assay type: functional, Mus musculus
Shigella flexneri = test: In vitro evaluation of antimicrobial activity with microplate broth dilution assay against Shigella flexneri UC143; assay type: functional; outline: as §2
Pseudomonas aeruginosa [8] = test: In vitro evaluation of antimicrobial activity with microplate broth dilution assay against Pseudomonas aeruginosa UC95; assay type: functional; outline: as §2
Escherichia coli [9] = test: Evaluation of in vitro antimicrobial activity with an agar diffusion assay against Escherichia coli; assay type: functional; outline: as §1
Proteus mirabilis = test: In vitro evaluation of antimicrobial activity with microplate broth dilution assay against Proteus mirabilis UC6671; assay type: functional; outline: as §2
Staphylococcus aureus [10] = test: In vitro evaluation of antimicrobial activity with microplate broth dilution assay against Staphylococcus aureus UC76; assay type: functional; outline: as §2
Pseudomonas = test: Evaluation of in vitro antimicrobial activity with an agar diffusion assay against Pseudomonas fluorescence; assay type: functional; outline: as §1
Proteus vulgaris [11] = test: In vitro evaluation of antimicrobial activity with microplate broth dilution assay against Proteus vulgaris UC93; assay type: functional; outline: as §2
[12] = Evaluation of in vitro antimicrobial activity with an agar diffusion assay against Salmonella schottmuelleri; assay type: functional; outline: as §1
Escherichia coli [13] = test: In vitro evaluation of antimicrobial activity with microplate broth dilution assay against Escherichia coli UC45; assay type: functional; outline: as §2
Serratia marcescens = test: In vitro evaluation of antimicrobial activity with microplate broth dilution assay against Serratia marcescens UC131; assay type: functional; outline: as §2
Penicillium oxalicum = test: Evaluation of in vitro antimicrobial activity with an agar diffusion assay against Penicillium oxalicum; assay type: functional, pencillium oxalicum; outline: as §1
Staphylococcus aureus [14] = test: Evaluation of in vitro antimicrobial activity with an agar diffusion assay against Staphylococcus aureus; assay type: functional; outline: as §1
[15] = tested on: Saccharomyces pastorianus; test: Evaluation of in vitro antimicrobial activity with an agar diffusion assay against Saccharomyces pastorianus; assay type: functional; outline: as §1
Pseudomonas aeruginosa [16] = test: Evaluation of in vitro antimicrobial activity with an agar diffusion assay against Pseudomonas aeruginosa; Inactive; assay type: functional, organism-based; outline: as §1
Enterococcus faecalis [17] = test: In vitro evaluation of antimicrobial activity with microplate broth dilution assay against Streptococcus faecalis UC694; assay type: functional, streptococcus feacal; outline: as §2
Enterococcus faecalis [18] = test: In vitro evaluation of antimicrobial activity with microplate broth dilution assay against Streptococcus faecalis UC694

CNC(=O)n1oc(=O)c2ccccc21
Zone of inhibition (Pseudomonas aeruginosa [1]): 24 mm | Zone of inhibition (Klebsiella pneumoniae [2]): 16 mm | ID50 (L1210 [3]): 4.9 µg/mL and 14 µg/mL | Zone of inhibition (Proteus vulgaris [4]): 19 mm

CNC(=O)OCn1oc(=O)c2ccccc21
Zone of inhibition (Pseudomonas aeruginosa [1]): 39 mm | MIC (Providencia stuartii): 62.5 µg/mL (≈ 281 µM) | Zone of inhibition (Klebsiella pneumoniae [2]): 23 mm | Zone of inhibition (Bacillus subtilis): 16 mm | MIC (Klebsiella pneumoniae [5]): 62.5 µg/mL (≈ 281 µM) | MIC [6]: 31.2 µg/mL (≈ 140 µM) | MIC (Salmonella typhi): 15.6 µg/mL (≈ 70.2 µM) | Zone of inhibition (Micrococcus luteus): 33 mm | ID90 (L1210 [7]): 8.6 µg/mL (≈ 38.7 µM) | IC50 (L1210 [3]): 3.5 µg/mL (≈ 15.8 µM) | MIC (Shigella flexneri): 31.2 µg/mL (≈ 140 µM) | MIC (Pseudomonas aeruginosa [8]): 15.6 µg/mL (≈ 70.2 µM) | Zone of inhibition (Escherichia coli [9]): 30 mm | MIC (Proteus mirabilis): 31.2 µg/mL (≈ 140 µM) | MIC (Staphylococcus aureus [10]): 62.5 µg/mL (≈ 281 µM) | Zone of inhibition (Pseudomonas): 33 mm | MIC (Proteus vulgaris [11]): 15.6 µg/mL (≈ 70.2 µM) | Zone of inhibition (Proteus vulgaris [4]): 32 mm | Zone of inhibition [12]: 28 mm | MIC (Escherichia coli [13]): 31.2 µg/mL (≈ 140 µM) | MIC (Serratia marcescens): 3.9 µg/mL (≈ 17.6 µM) | Zone of inhibition (Penicillium oxalicum): 46 mm

O=C(COc1ccccc1)OCn1oc(=O)c2ccccc21
Zone of inhibition (Pseudomonas aeruginosa [1]): 19 mm | Zone of inhibition (Staphylococcus aureus [14]): 15 mm | Zone of inhibition (Klebsiella pneumoniae [2]): 22 mm | Zone of inhibition (Bacillus subtilis): 20 mm | Zone of inhibition (Micrococcus luteus): 19 mm | Zone of inhibition (Escherichia coli [9]): 18 mm | Zone of inhibition (Pseudomonas): 31 mm | Zone of inhibition (Proteus vulgaris [4]): 21 mm | Zone of inhibition [12]: 20 mm | Zone of inhibition (Penicillium oxalicum): 24 mm

Oc1onc2ccccc12
Zone of inhibition (Pseudomonas aeruginosa [1]): 30 mm | Zone of inhibition (Staphylococcus aureus [14]): 15 mm | Zone of inhibition (Klebsiella pneumoniae [2]): 26 mm | Zone of inhibition (Bacillus subtilis): 22 mm | Zone of inhibition (Micrococcus luteus): 27 mm | ID50 (L1210 [3]): 3.1 µg/mL and 8 µg/mL | Zone of inhibition [15]: 16 mm | Zone of inhibition (Escherichia coli [9]): 25 mm | Zone of inhibition (Pseudomonas): 35 mm | Zone of inhibition (Proteus vulgaris [4]): 30 mm | Zone of inhibition [12]: 26 mm | Zone of inhibition (Penicillium oxalicum): 41 mm

O=C(NCCCCCI)n1oc(=O)c2ccccc21
ID50 (L1210 [3]): 3.7 µg/mL and 8.6 µg/mL | Zone of inhibition (Pseudomonas aeruginosa [16]): inactive

CC(C)C(=O)OCn1oc(=O)c2ccccc21
Zone of inhibition (Pseudomonas aeruginosa [1]): 22 mm | Zone of inhibition (Staphylococcus aureus [14]): 17 mm | Zone of inhibition (Klebsiella pneumoniae [2]): 22 mm | Zone of inhibition (Bacillus subtilis): 17 mm | Zone of inhibition (Micrococcus luteus): 22 mm | Zone of inhibition (Escherichia coli [9]): 17 mm | Zone of inhibition (Pseudomonas): 33 mm | Zone of inhibition (Proteus vulgaris [4]): 24 mm | Zone of inhibition [12]: 23 mm | Zone of inhibition (Penicillium oxalicum): 29 mm

CC(C)(C)C(=O)OCn1oc(=O)c2ccccc21
Zone of inhibition (Pseudomonas aeruginosa [1]): 20 mm | Zone of inhibition (Staphylococcus aureus [14]): 18 mm | Zone of inhibition (Klebsiella pneumoniae [2]): 21 mm | Zone of inhibition (Bacillus subtilis): 18 mm | Zone of inhibition (Micrococcus luteus): 18 mm | Zone of inhibition (Escherichia coli [9]): 17 mm | Zone of inhibition (Pseudomonas): 30 mm | Zone of inhibition (Proteus vulgaris [4]): 18 mm | Zone of inhibition [12]: 22 mm | Zone of inhibition (Penicillium oxalicum): 31 mm

CC(=O)n1oc(=O)c2ccccc21
Zone of inhibition (Pseudomonas aeruginosa [1]): 38 mm | Zone of inhibition (Klebsiella pneumoniae [2]): 20 mm | Zone of inhibition (Bacillus subtilis): 24 mm | Zone of inhibition (Micrococcus luteus): 18 mm | ID50 (L1210 [3]): 3.4 µg/mL and 8.7 µg/mL | Zone of inhibition [15]: 21 mm | Zone of inhibition (Escherichia coli [9]): 26 mm | Zone of inhibition (Pseudomonas): 31 mm | Zone of inhibition (Proteus vulgaris [4]): 23 mm | Zone of inhibition [12]: 20 mm | Zone of inhibition (Penicillium oxalicum): 49 mm

COCn1oc(=O)c2ccccc21
Zone of inhibition (Pseudomonas aeruginosa [16]): inactive

Cc1ccc(C(=O)OCn2oc(=O)c3ccccc32)cc1
Zone of inhibition (Pseudomonas aeruginosa [1]): 22 mm | Zone of inhibition (Klebsiella pneumoniae [2]): 21 mm | Zone of inhibition (Bacillus subtilis): 20 mm | ID90 (L1210 [7]): 17 µg/mL (≈ 60 µM) | IC50 (L1210 [3]): 4.6 µg/mL (≈ 16.2 µM) | Zone of inhibition (Escherichia coli [9]): 18 mm | Zone of inhibition (Pseudomonas): 20 mm | Zone of inhibition (Proteus vulgaris [4]): 22 mm | Zone of inhibition [12]: 17 mm | Zone of inhibition (Penicillium oxalicum): 24 mm

CC(=O)OCn1oc(=O)c2ccccc21
Zone of inhibition (Pseudomonas aeruginosa [1]): 32 mm | Zone of inhibition (Staphylococcus aureus [14]): 15 mm | MIC (Providencia stuartii): 125 µg/mL (≈ 603 µM) | Zone of inhibition (Klebsiella pneumoniae [2]): 24 mm | Zone of inhibition (Bacillus subtilis): 24 mm | MIC (Klebsiella pneumoniae [5]): 62.5 µg/mL (≈ 302 µM) | MIC [6]: 62.5 µg/mL (≈ 302 µM) | MIC (Salmonella typhi): 62.5 µg/mL (≈ 302 µM) | Zone of inhibition (Micrococcus luteus): 24 mm | ID90 (L1210 [7]): 19 µg/mL (≈ 91.7 µM) | IC50 (L1210 [3]): 5.1 µg/mL (≈ 24.6 µM) | Zone of inhibition [15]: 17 mm | MIC (Shigella flexneri): 62.5 µg/mL (≈ 302 µM) | Zone of inhibition (Escherichia coli [9]): 26 mm | MIC (Proteus mirabilis): 62.5 µg/mL (≈ 302 µM) | MIC (Staphylococcus aureus [10]): > 250 µg/mL | Zone of inhibition (Pseudomonas): 32 mm | MIC (Proteus vulgaris [11]): 15.6 µg/mL (≈ 75.3 µM) | Zone of inhibition (Proteus vulgaris [4]): 25 mm | Zone of inhibition [12]: 22 mm | MIC (Escherichia coli [13]): 125 µg/mL (≈ 603 µM) | MIC (Enterococcus faecalis [17]): > 250 µg/mL | MIC (Serratia marcescens): 15.6 µg/mL (≈ 75.3 µM) | Zone of inhibition (Penicillium oxalicum): 43 mm

O=C(CCCCCI)OCn1oc(=O)c2ccccc21
Zone of inhibition (Pseudomonas aeruginosa [1]): 17 mm | Zone of inhibition (Bacillus subtilis): 15 mm | ID50 (L1210 [3]): 19 µg/mL (≈ 48.8 µM) | Zone of inhibition (Pseudomonas): 23 mm | Zone of inhibition (Proteus vulgaris [4]): 15 mm | Zone of inhibition (Penicillium oxalicum): 26 mm

Cn1oc(=O)c2ccccc21
Zone of inhibition (Pseudomonas aeruginosa [16]): inactive

CCCCCCCCCCCCCCCC(=O)OCn1oc(=O)c2ccccc21
Zone of inhibition (Pseudomonas aeruginosa [16]): inactive

O=c1on(CO)c2ccccc12
MIC (Providencia stuartii): 31.2 µg/mL (≈ 189 µM) | MIC (Klebsiella pneumoniae [5]): 31.6 µg/mL (≈ 191 µM) | MIC [6]: 31.2 µg/mL (≈ 189 µM) | MIC (Salmonella typhi): 7.8 µg/mL (≈ 47.2 µM) | MIC (Shigella flexneri): 15.6 µg/mL (≈ 94.5 µM) | MIC (Pseudomonas aeruginosa [8]): 7.8 µg/mL (≈ 47.2 µM) | MIC (Proteus mirabilis): 15.6 µg/mL (≈ 94.5 µM) | MIC (Staphylococcus aureus [10]): 62.5 µg/mL (≈ 378 µM) | MIC (Enterococcus faecalis [18]): 250 µg/mL (≈ 1510 µM) | MIC (Proteus vulgaris [11]): 3.9 µg/mL (≈ 23.6 µM) | MIC (Escherichia coli [13]): 15.6 µg/mL (≈ 94.5 µM) | MIC (Serratia marcescens): 2 µg/mL (≈ 12.1 µM)

CS(=O)(=O)n1oc(=O)c2ccccc21
Zone of inhibition (Pseudomonas aeruginosa [1]): 31 mm | ID50 (L1210 [3]): 3.7 µg/mL and 8.6 µg/mL
